Source: ChEMBL document CHEMBL1122798, “Trypanocidal 1,3-arylene diketone bis(guanylhydrazone)s. Structure-activity relationships among substituted and heterocyclic analogues” (1984)

Key:
Format in all cases: functional
Mus musculus [1] = assay: Compound was tested for Trypanocidal Activity in mice at 60 mg/kg; 0/5
Mus musculus [2] = assay: Compound was tested for Trypanocidal Activity in mice at 40 mg/kg; 0/5
Mus musculus [3] = assay: Compound was tested for Trypanocidal Activity in mice at 150 mg/kg; 0/5
Mus musculus [4] = assay: Compound was tested for Trypanocidal Activity in mice at 15 mg/kg; 0/10
Mus musculus [5] = assay: Compound was tested for Trypanocidal Activity in mice at 100 mg/kg; 0/5
Mus musculus [6] = assay: Compound was tested for Trypanocidal Activity in mice at 25 mg/kg; 10/10
Mus musculus [7] = assay: Compound was tested for Trypanocidal Activity in mice at 1.5 mg/kg; 0/20
Mus musculus [8] = assay: Compound was tested for Trypanocidal Activity in mice at 4 mg/kg; 10/30
Mus musculus [9] = species on record: Mus musculus; assay: Effective dose against Trypanosoma brucei infection in mice
Summary of the method: (§1)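 Female Swiss-Webster mice (20–25 g) were infected ip with 5×10^4 T. brucei EATRO 110 organisms in fresh mouse blood diluted with minimum essential medium. Groups of 5 or 10 received a single ip dose in normal saline (solution or milled suspension, 20 μL/g) 6 h post-infection. Deaths within 72 h were scored as toxic. Survivors aparasitemic at 28 days (tail-blood wet films, phase contrast) counted as cures. ED50 was computed by Bliss/Litchfield–Wilcoxon, excluding toxic dosages.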

Mus musculus [10] = assay: Compound was tested for Trypanocidal Activity in mice at 40 mg/kg; 10/10
Mus musculus [11] = assay: Compound was tested for Trypanocidal Activity in mice at 6 mg/kg; 14/30
Mus musculus [12] = assay: Compound was tested for Trypanocidal Activity in mice at 15 mg/kg; 10/10
Mus musculus [13] = assay: Compound was tested for Trypanocidal Activity in mice at 2.5 mg/kg; 5/30
Mus musculus [14] = assay: Compound was tested for Trypanocidal Activity in mice at 60 mg/kg; toxic deaths; 1/10
Mus musculus [15] = assay: Tested for Trypanocidal Activity in mice at 10 mg/kg; 17/20; summary of the method: as §1
Mus musculus [16] = assay: Compound was tested for Trypanocidal Activity in mice at 60 mg/kg; 3/5
Mus musculus [17] = assay: Compound was tested for Trypanocidal Activity in mice at 15 mg/kg; 19/20
Mus musculus [18] = assay: Compound was tested for Trypanocidal Activity in mice at 25 mg/kg; 18/20
Mus musculus [19] = assay: Compound was tested for Trypanocidal Activity in mice at 4 mg/kg; 10/20
Mus musculus [20] = assay: Compound was tested for Trypanocidal Activity in mice at 2.5 mg/kg; 1/10
Mus musculus [21] = assay: Compound was tested for Trypanocidal Activity in mice at 10 mg/kg; 20/20
Mus musculus [22] = assay: Compound was tested for Trypanocidal Activity in mice at 1.5 mg/kg; 0/10
Mus musculus [23] = assay: Compound was tested for Trypanocidal Activity in mice at 6 mg/kg; 17/20
Mus musculus [24] = assay: Compound was tested for Trypanocidal Activity in mice at 15 mg/kg; 0/5
Mus musculus [25] = assay: Compound was tested for Trypanocidal Activity in mice at 25 mg/kg; 0/5
Mus musculus [26] = assay: Compound was tested for Trypanocidal Activity in mice at 40 mg/kg; 0/10
Mus musculus [27] = assay: Compound was tested for Trypanocidal Activity in mice at 60 mg/kg; 2/5
Mus musculus [28] = assay: Compound was tested for Trypanocidal Activity in mice at 10 mg/kg; 11/30
Mus musculus [29] = assay: Compound was tested for Trypanocidal Activity in mice at 6 mg/kg; 0/20
Mus musculus [30] = assay: Compound was tested for Trypanocidal Activity in mice at 25 mg/kg; 16/20
Mus musculus [31] = assay: Compound was tested for Trypanocidal Activity in mice at 15 mg/kg; 14/25
Mus musculus [32] = assay: Compound was tested for Trypanocidal Activity in mice at 4 mg/kg; 0/10
Mus musculus [33] = assay: Compound was tested for Trypanocidal Activity in mice at 100 mg/kg; 1/5
Mus musculus [34] = assay: Compound was tested for Trypanocidal Activity in mice at 60 mg/kg; 5/5
Mus musculus [35] = assay: Compound was tested for Trypanocidal Activity in mice at 40 mg/kg; 13/15
Mus musculus [36] = assay: Compound was tested for Trypanocidal Activity in mice at 0.15 mg/kg; 6/20
Mus musculus [37] = assay: Compound was tested for Trypanocidal Activity in mice at 100 mg/kg; 5/5
Mus musculus [38] = assay: Compound was tested for Trypanocidal Activity in mice at 15 mg/kg; 3/5
Mus musculus [39] = assay: Compound was tested for Trypanocidal Activity in mice at 10 mg/kg; 5/5
Mus musculus [40] = assay: Compound was tested for Trypanocidal Activity in mice at 0.6 mg/kg; 23/25
Mus musculus [41] = assay: Compound was tested for Trypanocidal Activity in mice at 2.5 mg/kg; 9/10
Mus musculus [42] = assay: Compound was tested for Trypanocidal Activity in mice at 0.25 mg/kg; 28/40
Mus musculus [43] = assay: Compound was tested for Trypanocidal Activity in mice at 150 mg/kg; 3/5
Mus musculus [44] = assay: Compound was tested for Trypanocidal Activity in mice at 25 mg/kg; 3/5
Mus musculus [45] = assay: Compound was tested for Trypanocidal Activity in mice at 0.06 mg/kg; 0/10
Mus musculus [46] = assay: Compound was tested for Trypanocidal Activity in mice at 1.0 mg/kg; 9/10
Mus musculus [47] = assay: Compound was tested for Trypanocidal Activity in mice at 0.1 mg/kg; 1/10
Mus musculus [48] = assay: Compound was tested for Trypanocidal Activity in mice at 0.4 mg/kg; 24/45
Mus musculus [49] = assay: Compound was tested for Trypanocidal Activity in mice at 40 mg/kg; 5/5
Mus musculus [50] = assay: Compound was tested for Trypanocidal Activity in mice at 6 mg/kg; 10/10
Mus musculus [51] = assay: Compound was tested for Trypanocidal Activity in mice at 1.5 mg/kg; 19/20
Mus musculus [52] = assay: Compound was tested for Trypanocidal Activity in mice at 4 mg/kg; 10/10
Mus musculus [53] = assay: Compound was tested for Trypanocidal Activity in mice at 25 mg/kg; 0/15

Q: Which results are given for C/C(=N\NC(=N)N)c1cc(/C(C)=N/NC(=N)N)c(C)nc1C.CS(=O)(=O)O.Cl.Cl?
A: Cures/total (Mus musculus [1]): 0; Cures/total (Mus musculus [2]): 0; Cures/total (Mus musculus [3]): 0; Cures/total (Mus musculus [4]): 0; Cures/total (Mus musculus [5]): 0

Q: With CCO.COc1cc(/C(C)=N/NC(=N)N)cc(/C(C)=N/NC(=N)N)c1.Cl as the compound, how does the Cures/total (Mus musculus [6]) read?
A: Its Cures/total is 10.

Q: And the Cures/total (Mus musculus [7])?
A: The Cures/total was 0.

Q: And the Cures/total (Mus musculus [8])?
A: The Cures/total was 10.

Q: What about the ED50 (Mus musculus [9]) of the same compound?
A: The ED50 was 5.4 mg/kg.

Q: What about the Cures/total (Mus musculus [10]) of the same compound?
A: The Cures/total was 10.

Q: And the Cures/total (Mus musculus [11])?
A: Its Cures/total is 14.

Q: What about the “Mice cured (number)” value (Mus musculus [12]) of the same compound?
A: The value was 10.

Q: And the Cures/total (Mus musculus [5])?
A: The Cures/total was 0.

Q: And the Cures/total (Mus musculus [13])?
A: Its Cures/total is 5.

Q: And the Cures/total (Mus musculus [14])?
A: Its Cures/total is 1.

Q: What about the Cures/total (Mus musculus [15]) of the same compound?
A: Its Cures/total is 17.

Q: Which Cures/total (Mus musculus [16]) does the source give for C/C(=N\NC(=N)N)c1cccc(/C(C)=N/NC(=N)N)n1.Cl here?
A: Its Cures/total is 3.

Q: And the Cures/total (Mus musculus [17])?
A: Its Cures/total is 19.

Q: And the ED50 (Mus musculus [9])?
A: The ED50 was 4.1 mg/kg.

Q: And the Cures/total (Mus musculus [10])?
A: Its Cures/total is 10.

Q: And the Cures/total (Mus musculus [18])?
A: Its Cures/total is 18.

Q: What about the Cures/total (Mus musculus [19]) of the same compound?
A: The Cures/total was 10.

Q: What about the Cures/total (Mus musculus [20]) of the same compound?
A: The Cures/total was 1.

Q: What about the Cures/total (Mus musculus [21]) of the same compound?
A: The Cures/total was 20.

Q: What about the Cures/total (Mus musculus [5]) of the same compound?
A: Its Cures/total is 0.

Q: And the Cures/total (Mus musculus [22])?
A: The Cures/total was 0.

Q: What about the Cures/total (Mus musculus [23]) of the same compound?
A: Its Cures/total is 17.

Q: C/C(=N\NC(=N)N)c1cccc(/C(C)=N/NC(=N)N)c1N.Cl was tested. Which Cures/total (Mus musculus [2]) did it give?
A: Its Cures/total is 0.

Q: And the Cures/total (Mus musculus [24])?
A: The Cures/total was 0.

Q: What about the Cures/total (Mus musculus [25]) of the same compound?
A: Its Cures/total is 0.

Q: Which results are given for C/C(=N\NC(=N)N)c1cc(I)cc(/C(C)=N/NC(=N)N)c1.Cl?
A: Cures/total (Mus musculus [26]): 0; Cures/total (Mus musculus [27]): 2; Cures/total (Mus musculus [5]): 0

Q: C/C(=N\NC(=N)N)c1ccc(/C(C)=N/NC(=N)N)s1.CC(C)O.Cl was tested. Which Cures/total (Mus musculus [28]) did it give?
A: Its Cures/total is 11.

Q: And the Cures/total (Mus musculus [29])?
A: Its Cures/total is 0.

Q: What about the Cures/total (Mus musculus [30]) of the same compound?
A: The Cures/total was 16.

Q: And the ED50 (Mus musculus [9])?
A: Its ED50 is 14 mg/kg.

Q: What about the Cures/total (Mus musculus [31]) of the same compound?
A: The Cures/total was 14.

Q: And the Cures/total (Mus musculus [32])?
A: Its Cures/total is 0.

Q: What about the Cures/total (Mus musculus [33]) of the same compound?
A: The Cures/total was 1.

Q: What about the Cures/total (Mus musculus [34]) of the same compound?
A: The Cures/total was 5.

Q: And the Cures/total (Mus musculus [35])?
A: The Cures/total was 13.

Q: What does the source list for CC(=O)NCC(=O)O.N=C(N)c1ccc(/N=N/Nc2ccc(C(=N)N)cc2)cc1 [DIMINAZEN ACETURATE]?
A: Cures/total (Mus musculus [36]): 6; Cures/total (Mus musculus [37]): 5; Cures/total (Mus musculus [38]): 3; Cures/total (Mus musculus [39]): 5; Cures/total (Mus musculus [40]): 23; Cures/total (Mus musculus [41]): 9; Cures/total (Mus musculus [42]): 28; ED50 (Mus musculus [9]): 0.24 mg/kg; Cures/total (Mus musculus [43]): 3; Cures/total (Mus musculus [44]): 3; Cures/total (Mus musculus [45]): 0; Cures/total (Mus musculus [46]): 9; Cures/total (Mus musculus [47]): 1; Cures/total (Mus musculus [48]): 24; Cures/total (Mus musculus [34]): 5; Cures/total (Mus musculus [49]): 5; Cures/total (Mus musculus [50]): 10; Cures/total (Mus musculus [51]): 19; Cures/total (Mus musculus [52]): 10

Q: For CCCC/C(=N\NC(=N)N)c1cccc(/C(CCCC)=N/NC(=N)N)c1.Cl, which Cures/total (Mus musculus [1]) is on record?
A: The Cures/total was 0.

Q: And the Cures/total (Mus musculus [2])?
A: Its Cures/total is 0.

Q: What about the Cures/total (Mus musculus [53]) of the same compound?
A: Its Cures/total is 0.
